In ChEMBL document CHEMBL4359823, “Switching on the activity of 1,5-diaryl-pyrrole derivatives against drug-resistant ESKAPE bacteria: Structure-activity relationships and mode of action studies” (Eur J Med Chem, 2019):
Converted amounts (≈) assume the structure as drawn.

Legend:
Format in all cases: functional
Enterococcus faecalis [1] = experiment: Antibacterial activity against vancomycin resistant Enterococcus faecalis NCTC12204 measured after overnight incubation by microbroth dilution method
Summary of the method: (§1)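 Microbroth dilution: DMSO stocks diluted in water, 2-fold series. Overnight TSB cultures back-diluted to OD 0.01 and mixed 1:1 with compound. Incubated overnight at 37 °C; MIC taken as lowest concentration without visible growth (<0.1 OD600). Run in duplicate; matching DMSO levels checked for effect on growth.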

Enterococcus faecalis [2] = experiment: Antibacterial activity against vancomycin resistant Enterococcus faecalis NCTC12201 measured after overnight incubation by microbroth dilution method; summary of the method: as §1
Staphylococcus aureus [3] = experiment: Antibacterial activity against methicillin sensitive Staphylococcus aureus NCTC 6571 measured after overnight incubation by microbroth dilution method; summary of the method: as §1
Staphylococcus aureus [4] = experiment: Antibacterial activity against methicillin resistant Staphylococcus aureus NCTC13616 measured after overnight incubation by microbroth dilution method; summary of the method: as §1
Staphylococcus aureus [5] = experiment: Antibacterial activity against methicillin resistant Staphylococcus aureus NCTC13277 measured after overnight incubation by microbroth dilution method; summary of the method: as §1
Enterococcus faecalis [6] = experiment: Antibacterial activity against vancomycin sensitive Enterococcus faecalis NCTC775 measured after overnight incubation by microbroth dilution method; summary of the method: as §1
Klebsiella pneumoniae [7] = experiment: Antibacterial activity against Klebsiella pneumoniae NCTC13368 measured after overnight incubation by microbroth dilution method
Summary of the method: (§2)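 Microbroth dilution MIC. Compound DMSO stocks were diluted in water as a 2-fold series. Overnight TSB cultures were back-diluted to OD 0.01 and mixed 1:1 with compound. Plates were incubated overnight at 37 °C. MIC was the lowest concentration without visible growth (<0.1 OD600), run in duplicate.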

Klebsiella pneumoniae [8] = experiment: Antibacterial activity against Klebsiella pneumoniae M6 measured after overnight incubation by microbroth dilution method; summary of the method: as §2
Acinetobacter baumannii [9] = experiment: Antibacterial activity against Acinetobacter baumannii AYE measured after overnight incubation by microbroth dilution method; summary of the method: as §2
Acinetobacter baumannii [10] = experiment: Antibacterial activity against Acinetobacter baumannii ATCC 17978 measured after overnight incubation by microbroth dilution method; summary of the method: as §2
Pseudomonas aeruginosa [11] = experiment: Antibacterial activity against Pseudomonas aeruginosa PAO1 measured after overnight incubation by microbroth dilution method; summary of the method: as §2
Pseudomonas aeruginosa [12] = experiment: Antibacterial activity against Pseudomonas aeruginosa NCTC13437 measured after overnight incubation by microbroth dilution method; summary of the method: as §2
Escherichia coli = experiment: Antibacterial activity against Escherichia coli NCTC12923 measured after overnight incubation by microbroth dilution method; summary of the method: as §2

SMILES: Cc1c(CNC2CCCCCC2)cc(-c2ccc(Cl)cc2)n1-c1ccc(Cl)cc1
- MIC (Enterococcus faecalis [1]): 2 µg/mL (≈ 4.68 µM)
- MIC (Enterococcus faecalis [2]): 2 µg/mL (≈ 4.68 µM)
- MIC (Staphylococcus aureus [3]): 4 µg/mL (≈ 9.36 µM)
- MIC (Staphylococcus aureus [4]): 4 µg/mL (≈ 9.36 µM)
- MIC (Staphylococcus aureus [5]): 4 µg/mL (≈ 9.36 µM)
- MIC (Enterococcus faecalis [6]): 4 µg/mL (≈ 9.36 µM)
- MIC (Klebsiella pneumoniae [7]): > 128 µg/mL
- MIC (Klebsiella pneumoniae [8]): > 128 µg/mL
- MIC (Acinetobacter baumannii [9]): 128 µg/mL (≈ 299 µM)
- MIC (Acinetobacter baumannii [10]): 64 µg/mL (≈ 150 µM)
- MIC (Pseudomonas aeruginosa [11]): 128 µg/mL (≈ 299 µM)
- MIC (Pseudomonas aeruginosa [12]): 128 µg/mL (≈ 299 µM)
- MIC (Escherichia coli): > 128 µg/mL

SMILES: COc1ccc(-n2c(-c3ccc(Cl)cc3)cc(CNC3CCCCC3)c2C)cc1
- MIC (Enterococcus faecalis [1]): 8 µg/mL (≈ 19.6 µM)
- MIC (Enterococcus faecalis [2]): 8 µg/mL (≈ 19.6 µM)
- MIC (Staphylococcus aureus [3]): 16 µg/mL (≈ 39.1 µM)
- MIC (Staphylococcus aureus [4]): 16 µg/mL (≈ 39.1 µM)
- MIC (Staphylococcus aureus [5]): 16 µg/mL (≈ 39.1 µM)
- MIC (Enterococcus faecalis [6]): 8 µg/mL (≈ 19.6 µM)
- MIC (Klebsiella pneumoniae [7]): > 128 µg/mL
- MIC (Klebsiella pneumoniae [8]): > 128 µg/mL
- MIC (Acinetobacter baumannii [9]): > 128 µg/mL
- MIC (Acinetobacter baumannii [10]): 128 µg/mL (≈ 313 µM)
- MIC (Pseudomonas aeruginosa [11]): > 128 µg/mL
- MIC (Pseudomonas aeruginosa [12]): > 128 µg/mL
- MIC (Escherichia coli): > 128 µg/mL

SMILES: Cc1c(CNC2CCCCC2)cc(-c2ccc(Cl)cc2)n1-c1ccccc1C(F)(F)F
- MIC (Enterococcus faecalis [1]): 2 µg/mL (≈ 4.47 µM)
- MIC (Enterococcus faecalis [2]): 4 µg/mL (≈ 8.95 µM)
- MIC (Staphylococcus aureus [3]): 4 µg/mL (≈ 8.95 µM)
- MIC (Staphylococcus aureus [4]): 8 µg/mL (≈ 17.9 µM)
- MIC (Staphylococcus aureus [5]): 8 µg/mL (≈ 17.9 µM)
- MIC (Enterococcus faecalis [6]): 4 µg/mL (≈ 8.95 µM)
- MIC (Klebsiella pneumoniae [7]): > 128 µg/mL
- MIC (Klebsiella pneumoniae [8]): > 128 µg/mL
- MIC (Acinetobacter baumannii [9]): 128 µg/mL (≈ 286 µM)
- MIC (Acinetobacter baumannii [10]): > 128 µg/mL
- MIC (Pseudomonas aeruginosa [11]): > 128 µg/mL
- MIC (Pseudomonas aeruginosa [12]): > 128 µg/mL
- MIC (Escherichia coli): > 128 µg/mL

SMILES: Cc1c(CNC2CCCCC2)cc(-c2ccc(Cl)cc2)n1-c1ccc(F)cc1
- MIC (Enterococcus faecalis [1]): 4 µg/mL (≈ 10.1 µM)
- MIC (Enterococcus faecalis [2]): 4 µg/mL (≈ 10.1 µM)
- MIC (Staphylococcus aureus [3]): 8 µg/mL (≈ 20.2 µM)
- MIC (Staphylococcus aureus [4]): 8 µg/mL (≈ 20.2 µM)
- MIC (Staphylococcus aureus [5]): 8 µg/mL (≈ 20.2 µM)
- MIC (Enterococcus faecalis [6]): 4 µg/mL (≈ 10.1 µM)
- MIC (Klebsiella pneumoniae [7]): > 128 µg/mL
- MIC (Klebsiella pneumoniae [8]): > 128 µg/mL
- MIC (Acinetobacter baumannii [9]): 128 µg/mL (≈ 322 µM)
- MIC (Acinetobacter baumannii [10]): 64 µg/mL (≈ 161 µM)
- MIC (Pseudomonas aeruginosa [11]): > 128 µg/mL
- MIC (Pseudomonas aeruginosa [12]): > 128 µg/mL
- MIC (Escherichia coli): > 128 µg/mL

SMILES: Cc1cc(CNCCCCCCCCNC(=N)N)c(C)n1-c1ccc(Cl)cc1
- MIC (Enterococcus faecalis [1]): 4 to 8 µg/mL (≈ 9.9 to 19.8 µM)
- MIC (Enterococcus faecalis [2]): 16 µg/mL (≈ 39.6 µM)
- MIC (Staphylococcus aureus [3]): 4 µg/mL (≈ 9.9 µM)
- MIC (Staphylococcus aureus [4]): 8 µg/mL (≈ 19.8 µM)
- MIC (Staphylococcus aureus [5]): 8 µg/mL (≈ 19.8 µM)
- MIC (Enterococcus faecalis [6]): 8 to 16 µg/mL (≈ 19.8 to 39.6 µM)
- MIC (Klebsiella pneumoniae [7]): > 128 µg/mL
- MIC (Klebsiella pneumoniae [8]): 128 µg/mL (≈ 317 µM)
- MIC (Acinetobacter baumannii [9]): 64 µg/mL (≈ 158 µM)
- MIC (Acinetobacter baumannii [10]): 16 µg/mL (≈ 39.6 µM)
- MIC (Pseudomonas aeruginosa [11]): > 128 µg/mL
- MIC (Pseudomonas aeruginosa [12]): 64 µg/mL (≈ 158 µM)
- MIC (Escherichia coli): 16 µg/mL (≈ 39.6 µM)

SMILES: Cc1c(CNC2CCC(NC(=N)N)CC2)cc(-c2ccc(Cl)cc2)n1-c1ccc([N+](=O)[O-])cc1 (stereo not drawn)
- MIC (Enterococcus faecalis [1]): 16 µg/mL (≈ 33.3 µM)
- MIC (Enterococcus faecalis [2]): 64 µg/mL (≈ 133 µM)
- MIC (Staphylococcus aureus [3]): 4 µg/mL (≈ 8.32 µM)
- MIC (Staphylococcus aureus [4]): 8 µg/mL (≈ 16.6 µM)
- MIC (Staphylococcus aureus [5]): 8 µg/mL (≈ 16.6 µM)
- MIC (Enterococcus faecalis [6]): 32 µg/mL (≈ 66.5 µM)
- MIC (Klebsiella pneumoniae [7]): > 128 µg/mL
- MIC (Klebsiella pneumoniae [8]): > 128 µg/mL
- MIC (Acinetobacter baumannii [9]): > 128 µg/mL
- MIC (Acinetobacter baumannii [10]): 64 µg/mL (≈ 133 µM)
- MIC (Pseudomonas aeruginosa [11]): > 128 µg/mL
- MIC (Pseudomonas aeruginosa [12]): > 128 µg/mL
- MIC (Escherichia coli): 64 µg/mL (≈ 133 µM)

SMILES: Cc1c(CNC2CCCCC2)cc(-c2ccc(Cl)cc2)n1-c1ccc([N+](=O)[O-])cc1
- MIC (Enterococcus faecalis [1]): 4 µg/mL (≈ 9.44 µM)
- MIC (Enterococcus faecalis [2]): 8 µg/mL (≈ 18.9 µM)
- MIC (Staphylococcus aureus [3]): 8 µg/mL (≈ 18.9 µM)
- MIC (Staphylococcus aureus [4]): 16 µg/mL (≈ 37.7 µM)
- MIC (Staphylococcus aureus [5]): 16 µg/mL (≈ 37.7 µM)
- MIC (Enterococcus faecalis [6]): 8 µg/mL (≈ 18.9 µM)
- MIC (Klebsiella pneumoniae [7]): > 128 µg/mL
- MIC (Klebsiella pneumoniae [8]): > 128 µg/mL
- MIC (Acinetobacter baumannii [9]): 128 µg/mL (≈ 302 µM)
- MIC (Acinetobacter baumannii [10]): 128 µg/mL (≈ 302 µM)
- MIC (Pseudomonas aeruginosa [11]): > 128 µg/mL
- MIC (Pseudomonas aeruginosa [12]): > 128 µg/mL
- MIC (Escherichia coli): > 128 µg/mL

SMILES: Cc1c(CNC2CCC(O)CC2)cc(-c2ccc(Cl)cc2)n1-c1ccc(Cl)cc1 (stereo not drawn)
- MIC (Enterococcus faecalis [1]): 8 µg/mL (≈ 18.6 µM)
- MIC (Enterococcus faecalis [2]): 16 µg/mL (≈ 37.3 µM)
- MIC (Staphylococcus aureus [3]): 16 µg/mL (≈ 37.3 µM)
- MIC (Staphylococcus aureus [4]): 16 µg/mL (≈ 37.3 µM)
- MIC (Staphylococcus aureus [5]): 16 µg/mL (≈ 37.3 µM)
- MIC (Enterococcus faecalis [6]): 16 µg/mL (≈ 37.3 µM)
- MIC (Klebsiella pneumoniae [7]): > 128 µg/mL
- MIC (Klebsiella pneumoniae [8]): > 128 µg/mL
- MIC (Acinetobacter baumannii [9]): 128 µg/mL (≈ 298 µM)
- MIC (Acinetobacter baumannii [10]): 64 µg/mL (≈ 149 µM)
- MIC (Pseudomonas aeruginosa [11]): > 128 µg/mL
- MIC (Pseudomonas aeruginosa [12]): > 128 µg/mL
- MIC (Escherichia coli): > 128 µg/mL

SMILES: Cc1c(CNC(C)c2ccccc2)cc(-c2ccc(Cl)cc2)n1-c1ccc(Cl)cc1 (stereo not drawn)
- MIC (Enterococcus faecalis [1]): 2 µg/mL (≈ 4.59 µM)
- MIC (Enterococcus faecalis [2]): 2 to 4 µg/mL (≈ 4.59 to 9.19 µM)
- MIC (Staphylococcus aureus [3]): 4 µg/mL (≈ 9.19 µM)
- MIC (Staphylococcus aureus [4]): 4 µg/mL (≈ 9.19 µM)
- MIC (Staphylococcus aureus [5]): 4 µg/mL (≈ 9.19 µM)
- MIC (Enterococcus faecalis [6]): 2 to 4 µg/mL (≈ 4.59 to 9.19 µM)
- MIC (Klebsiella pneumoniae [7]): > 128 µg/mL
- MIC (Klebsiella pneumoniae [8]): > 128 µg/mL
- MIC (Acinetobacter baumannii [9]): > 128 µg/mL
- MIC (Acinetobacter baumannii [10]): > 128 µg/mL
- MIC (Pseudomonas aeruginosa [11]): > 128 µg/mL
- MIC (Pseudomonas aeruginosa [12]): > 128 µg/mL
- MIC (Escherichia coli): 16 to 128 µg/mL (≈ 36.7 to 294 µM)

SMILES: Cc1c(CNC2CCCCC2)cc(-c2ccc(F)cc2)n1-c1ccc(Cl)cc1
- MIC (Enterococcus faecalis [1]): 4 µg/mL (≈ 10.1 µM)
- MIC (Enterococcus faecalis [2]): 4 µg/mL (≈ 10.1 µM)
- MIC (Staphylococcus aureus [3]): 8 µg/mL (≈ 20.2 µM)
- MIC (Staphylococcus aureus [4]): 8 µg/mL (≈ 20.2 µM)
- MIC (Staphylococcus aureus [5]): 8 µg/mL (≈ 20.2 µM)
- MIC (Enterococcus faecalis [6]): 8 µg/mL (≈ 20.2 µM)
- MIC (Klebsiella pneumoniae [7]): > 128 µg/mL
- MIC (Klebsiella pneumoniae [8]): > 128 µg/mL
- MIC (Acinetobacter baumannii [9]): 128 µg/mL (≈ 322 µM)
- MIC (Acinetobacter baumannii [10]): 128 µg/mL (≈ 322 µM)
- MIC (Pseudomonas aeruginosa [11]): > 128 µg/mL
- MIC (Pseudomonas aeruginosa [12]): > 128 µg/mL
- MIC (Escherichia coli): > 128 µg/mL

SMILES: Cc1c(CNC2CCCCCC2)cc(-c2ccc(Cl)cc2)n1-c1ccc(F)cc1
- MIC (Enterococcus faecalis [1]): 2 µg/mL (≈ 4.87 µM)
- MIC (Enterococcus faecalis [2]): 4 µg/mL (≈ 9.73 µM)
- MIC (Staphylococcus aureus [3]): 4 µg/mL (≈ 9.73 µM)
- MIC (Staphylococcus aureus [4]): 8 µg/mL (≈ 19.5 µM)
- MIC (Staphylococcus aureus [5]): 4 µg/mL (≈ 9.73 µM)
- MIC (Enterococcus faecalis [6]): 4 µg/mL (≈ 9.73 µM)
- MIC (Klebsiella pneumoniae [7]): > 128 µg/mL
- MIC (Klebsiella pneumoniae [8]): > 128 µg/mL
- MIC (Acinetobacter baumannii [9]): 128 µg/mL (≈ 311 µM)
- MIC (Acinetobacter baumannii [10]): > 128 µg/mL
- MIC (Pseudomonas aeruginosa [11]): > 128 µg/mL
- MIC (Pseudomonas aeruginosa [12]): > 128 µg/mL
- MIC (Escherichia coli): 128 µg/mL (≈ 311 µM)
